# Experimental data from ChEMBL document CHEMBL1770055, “Regioselective one pot synthesis of 3,3'-diindolylethylene derivatives and study of their cytotoxic activity” (Bioorg Med Chem Lett, 2011).
# pIC50: −log10 of the molar value.
# Legend:
# U-937 [1] = assay: Cytotoxicity against human U937 cells assessed as cell growth inhibition after 48 hrs by MTS-PMS assay; assay type: functional, cell-based; conditions: U-937, 48 h
# Outline: (§1)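 Cells seeded at 5 × 10^4 per 200 µl and exposed to compounds at 0–100 µM, in triplicate, for 48 h at 37 °C, 5% CO2. MTS (2.0 mg/ml) and PMS (0.92 mg/ml) were mixed 10:1 and added, followed by 3 h at 37 °C. Absorbance (formazan) was read at 490 nm. Viability is expressed as % of untreated. IC50 was obtained by graphic extrapolation.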
# K562 = assay: Cytotoxicity against human K562 cells assessed as cell growth inhibition after 48 hrs by MTS-PMS assay; assay type: functional, cell-based; conditions: K562, 48 h; outline: as §1
# U-937 [2] = assay: Induction of apoptosis in human U937 cells assessed as apoptotic cells at 13.06 uM after 8 hrs using annexin V/propidium iodide staining by flow cytometry (reference value: 2.42%); assay type: functional
# U-937 [3] = assay: Induction of apoptosis in human U937 cells assessed as late apoptotic cells at 13.06 uM after 8 hrs using annexin V/propidium iodide staining by flow cytometry (reference value: 5.83%); assay type: functional
# U-937 [4] = assay: Induction of apoptosis in human U937 cells assessed as pre-necrotic cells at 13.06 uM after 8 hrs using annexin V/propidium iodide staining by flow cytometry (reference value: 0.30%); assay type: functional
Compound,pIC50 (U-937 [1]),pIC50 (K562),Activity (U-937 [2]) [%],Activity (U-937 [3]) [%],Activity (U-937 [4]) [%]
C=C(c1c(-c2ccccc2)[nH]c2ccccc12)c1c(-c2ccccc2)[nH]c2ccccc12,< 4.00,< 4.00,–,–,–
C=C(c1c(-c2cccc(Cl)c2)[nH]c2ccccc12)c1c(-c2cccc(Cl)c2)[nH]c2ccccc12,4.33,4.39,–,–,–
C=C(c1c(-c2ccc(Cl)cc2Cl)[nH]c2ccccc12)c1c(-c2ccc(Cl)cc2Cl)[nH]c2ccccc12,< 4.00,< 4.00,–,–,–
C=C(c1c(-c2ccccc2OC)[nH]c2ccccc12)c1c(-c2ccccc2OC)[nH]c2ccccc12,4.15,4.03,–,–,–
C=C(c1c(-c2ccc(OC)c(OC)c2)[nH]c2ccccc12)c1c(-c2ccc(OC)c(OC)c2)[nH]c2ccccc12,< 4.00,< 4.00,–,–,–
C=C(c1c(-c2cccc(Br)c2)[nH]c2ccccc12)c1c(-c2cccc(Br)c2)[nH]c2ccccc12,< 4.00,< 4.00,–,–,–
ClC=C(c1c(-c2ccccc2)[nH]c2ccccc12)c1c(-c2ccccc2)[nH]c2ccccc12,4.88,4.74,41,11.68,1.3
